The RNAGym collection of RNA variant scans (doi:10.1126/science.aae0568)
Fewer inactive variants are shown than the library holds.

B1: tRNA (parent)
chain: GUUCCGUUGGCGUAAUGGUAACGCGUCUCCCUCCUAAGGAGAAGACUGCGGGUUCGAGUCCCGUACGGAACG

Variants of: B1
Test: yeast fitness relative to wild type (ratio to wild type); higher = fitter; tRNA-Arg(CCU), competitive growth, 37 C, YPD
Method in brief: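 Gene amplicons from the start population and from each of six end populations were read by 100-nucleotide paired-end sequencing. Those end populations came from pooled Saccharomyces cerevisiae strains carrying tRNA-Arg(CCU) gene variants at the native locus, competed in YPD at 37°C for 24 hours. Fitness relative to wild type was worked out from changes in genotype frequencies. Genotypes needed ≥ 100 starting reads, and estimates < 0.5 were set to 0.5.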

GUUCCGUUGGCAUAAUGGUAACGCGUCUCCCUCCUAAGGAGAAGAUUGCGGGAUCGAGUCCCGUACGGAACG and GUUCCGUUGGCAUAAUAGUAACGCGUCUUCCUCCUAAGGAGAAGACUGCGGGUUCGAGUCCCGUACGGAACG cannot be ordered by yeast fitness: at most 0.5 for the first, at most 0.5 for the second.

Going from GUUCCGUUGGCAUAAUGAUAACGCGUUUCCCUCCUAAGGAGAAGAUUACGGGUUCGAGUCCCGUACGGAACG to GUUCCGUUGGCAUAAUGGUAACGCGUCUCUCUCCUAAGGAGAAGACUGCGGGUACGAGUCCCGUACGGAACG, the yeast fitness rises from at most 0.5 to 0.52.

Going from GUUCCGUUGGCAUAAUGGUAACGCGUCUCUCUCCUAAGGAGAAGACUGCGGGUCCGAGUCCCGUACGGAACG to GUUCCGUUGGCAUAAUAGUAACGCGUCUCCCUCCUAAGGAGAAGACUGCGGGUUCGAGUCCCGUACGGAACG, the yeast fitness rises from at most 0.5 to 0.881.

Compared with GUUCCGUUGGCAUAAUCGUAACGCCUCUGCCUCCUUAGAAGAAGAUUGCGGGUUUGAGUCCCGUACGGAACG, GUUCCGUUGGCAUAAUGCUAACGCGUCUCCCUCCUCAGGAGAAGACUGCGGGUUCGAGUCCCGUACGGAACG is higher in yeast fitness: at most 0.5 for the first, 0.537 for the second.

Going from GUUCCGUUGGCAUAAUGGUAACGCGUCUCCCUCCUAAGGAGAAGACUGUGGGUUCAAGUCGCGUACGGAACG to GUUCCGUUGGCAUAAUGGUAACGCGUCUCCCUCCUAAGGAGAAGACUGCGGGUUCGAGUCCUGUACGGAGCG, the yeast fitness rises from at most 0.5 to 0.69.

Going from GUUCCGUUGGCAUAAUGGUAACGCGUCUCCCUCCUAAGGAGAAGACUGGGGGUUCGAGUCCCGUACGGCACG to GUUCCGUUGGCAUAAUGGUAACGCGUCUCCCUUCUAAGGACAAGACUGCGGGUUCGAGUCCCGUACGGAACG, the yeast fitness falls from 0.551 to at most 0.5.

Going from GUUCCGUUGGCAUAAUGGUAACGCGUCUCCCUCCUAAGGAGAAGACUGCGGGUUUGAGUCCCGUAGGGAACG to GUUCCGUUGGCAUAAUGGUAACGCGUCUCACUCCUAAGGAGAAGACUGCGGGUUAGAGUCCCGUACAGAACG, the yeast fitness falls from 0.569 to at most 0.5.

Compared with GUUCCGUUGGCAUAAUGGUAACGCGUCUCUCUCCUAAGGAGAAGACUGCGGGUUCGAGUCCCGUACGGAACG, GUUCCGUUGGCAUAAUGAUAACGCGUCUCCUUCCUAAGGAGAAGACUGCGGGUUCGAGUCCCGUACGGAGCG is lower in yeast fitness: 0.836 for the first, at most 0.5 for the second.

First: GUUCCGUUGGCAUAAUGCUAACGCGUCUCCCUCCUAAGGAGUAGACUGCGGGUUCGAGUCCCGUACGGAACG
Second: GUUCCGUUGGCAUAAUGCUAACGCGUCUCCCUCCUAAGGAGAAGACUGCGGGUUCGAGUCCUCUACGGACCG
The yeast fitness of the first is higher: 0.65 for the first, at most 0.5 for the second.

GUUCCGUUGGCAUAAUGCUAACGCGUUUCCCUCCUAAGGAGAAGACUGCGGGUUAGAGUCCCGUACGGAACG and GUUCCGUUGGCAUAAUGGUAACGCGUCUCCGUCCUAAGGAGAAGACUCCGGGUUCGAGUCCCGUAGGGAACG cannot be ordered by yeast fitness: at most 0.5 for the first, at most 0.5 for the second.

Compared with GUUCCGUUGGCAUAAUGGUAACGCGUCUCCACCCUAAGGAGAAGACUGCGGGCUCGAGUGCCGUACGGAACG, GUUCCGUUGGCAUAAUAAUAACGCGUCUCCCUCCUGAGGAGUAGAUUGCGGGUUUGAGUCCCGUACGGAACG is higher in yeast fitness: at most 0.5 for the first, 0.581 for the second.

GUUCCGUUGGCAUAAUGUUAACGCGUCUCCCUCCUAAGAAGAAGACUGCGGGUUCGAGUCCCGUACGGAACG and GUUCCGUUGGCAUAAUGGUAACGCGUCUCCCUGCUAAGCAGAAGACUGCGGGUUCGAGUCCCGUACGGCACG cannot be ordered by yeast fitness: at most 0.5 for the first, at most 0.5 for the second.

First: GUUCCGUUGGCAUAAUGGUAACGCGUCUCCCUGCUAAGGAGAAGAUUGCCGGUUCGAGUCCCGUACGGAACG
Second: GUUCCGUUGGCAUAAUGGUAACGCGUCUCCCUACUAAGGGGAAGACUGCGGGUUCGAGUCCCGUACGGAUCG
The yeast fitness of the first is higher: 0.595 for the first, at most 0.5 for the second.

Going from GUUCCGUUGGCAUAAUGGUAACACGUCUCCCUCCUAAGGAGAAGACUGUGGGUUCGAGUUCCGUACAGAACG to GUUCCGUUGGCAUAAUGAUAACGCGUCUCCCUCCUAAGGAGAAGACUGCGGGUUCGAGUCGCGUACGGAGCG, the yeast fitness rises from at most 0.5 to 0.682.

Going from GUUCCGUUGGCAUAAUGAUAUCGCGUCUCCCUCCUAAGGAAAAGACUGCGGGUUCGAGUCCCGUACGGAACG to GUUCCGUUGGCAUAAUGGUAACGCGUCUCCCUCCUAAGGAGAAGACUGCGGGUUCGAGUCCUAUACGGAACG, the yeast fitness falls from 0.877 to at most 0.5.

First: GUUCCGUUGGCAUAAUGGUAACGCGUCUCCUUCCUAAGGAAAAGACUGCGGGUUCGAGUCCCGUACGGAACG
Second: GUUCCGUUGGCAUAAUGCCAACGCGUCUUCCUCCUAAGGAGAAGACUGCGGGUUCGAGUCCCGUACGGAACG
The yeast fitness of the first is higher: 0.686 for the first, at most 0.5 for the second.

Compared with GUUCCGUUGGCAUAAUGGUAACGCGUCUCCCUCCUAAGGAGAAGACUGUGGGUUCGAGUCCCGUACCGGACG, GUUCCGUUGGCAUAAUGGUAACGCGUCUCCCUCCUAAGGAGAAGACUGGGGGUUCGAGUCCCGUACGGAACG is higher in yeast fitness: at most 0.5 for the first, 0.943 for the second.

First: GUUCCGUUGGCAUAAUGGUAACGCGUCUCCCUCCUAAGGAGAAGACUGAGGGUUCGAGUCCCGUACGGAACG
Second: GUUCCGUUGGCAUAAUGGUAACGCGUCUCCCUCCUAAGGAGAAGAUUGCGGGUUCGAGUCCCGUUCGGAACG
The yeast fitness of the first is lower: 0.67 for the first, 0.998 for the second.

Going from GUUCCGUUGGCAUAAUGGUAACGCGUCUCCGUCAUAAGGAGAAGACUGCGGGUUCGAGUCCCGUACGGAACG to GUUCCGUUGGCAUAAUGGUAACGCGUCUCGCUCCUAAGGAGAAGACUGAGAGUUCGAGUCCCGUACGGAACG, the yeast fitness falls from 0.585 to at most 0.5.
